Test results as given in PubChem BioAssay AID1381 (University of Pittsburgh Molecular Library Screening Center, 2008).
Out of some 220,000 compounds screened, about 1,000 (0.45%) were called active.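 The calls were made as follows: active = plate z-score of nuclear minus cytoplasmic receptor signal below a set negative limit, without overly bright fluorescence or cell loss (cut at about -3.5 in these data, passing the limit was not always enough); inactive = the rest, inconclusive results apart.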 The entries come from a sample that favours actives as a whole.

Assay: inhibitors of GR-EGFP nuclear translocation, primary screen, dynein cargo transport inhibitor project, imaging, high-content, 3617.4 mouse cells (AID 1381)
Settings: at 20 µM, stimulated with dexamethasone, 1 µM
Outline: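 Also added – dexamethasone, 1.0 µM final · Buffer or medium – tet-free, stripped-serum medium · Schedule – induction 48 h, compound 1 h, agonist 30 min · Detection – formaldehyde fixation, Hoechst nuclear stain, 10x automated fluorescence imaging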

[1] = measured here: cell count per field
[2] = measured here: cytoplasmic GR-EGFP intensity, stronger effect = higher value
[3] = measured here: nuclear GR-EGFP intensity, stronger effect = lower value

SMILES | z-score (stronger effect = lower value) | z-score [1] | z-score [2] | z-score [3]
C/C(N)=C(/C#N)C(=O)COC(=O)c1cc(-c2cccc(Br)c2)nc2ccccc12 | 0.554 (inactive) | -0.985 | -0.242 | 0.468
C/C(=N\NC(=O)CSc1nc2ccccc2c(=O)n1-c1ccccc1C)c1cccs1 | 0.968 (inactive) | -0.667 | -0.231 | 0.554
Fc1ccccc1/C=C1\CCCC2=C1Nc1ncnn1C2c1ccccc1F (stereo unspecified) | -4.08 (active) | 0.757 | 0.917 | -1.5
CCOC(=O)C1(S(=O)(=O)c2ccccc2)CCN(Cc2ccccc2)CC1 | -0.25 (inactive) | 0.352 | -0.189 | 0.556
O=C(NNC(=O)c1ccccc1[N+](=O)[O-])Nc1ccccc1C(F)(F)F | -1.96 (inactive) | 0.934 | -0.0968 | -0.966
C=CS(=O)c1sc(Cl)c(N2CCOCC2)c1[N+](=O)[O-] (stereo unspecified) | -5.81 (active) | -1.51 | 2.63 | -2.55
CCOC(=O)CN(Cc1ccc(OC)c(OC)c1)S(=O)(=O)c1ccc(OC)cc1 | -0.369 (inactive) | 0.666 | -0.0278 | 0.0349
CCN(CC)c1ccc2cc(C(=O)O)c(=O)oc2c1 | 0.513 (inactive) | -0.14 | -0.259 | 0.0952
COc1ccc(/C=N/N=C2/C(=O)Nc3ccccc32)cc1O | 0.0879 (inactive) | -1.02 | 0.671 | 0.854
COC(=O)c1ccc(Sc2ccc(F)cc2)c(N)c1 | 0.257 (inactive) | 0.499 | -0.377 | 0.132
COc1ccc(NC(=S)Nc2ccccc2Cl)cn1 | 1.03 (inactive) | -0.0291 | -0.33 | 0.285
CC(=O)N/C(=C\c1ccc(F)cc1)C(=O)NC(Cc1ccccc1)C(=O)O (stereo unspecified) | -0.458 (inactive) | 0.748 | -0.217 | 0.179
CCOC(=O)C(=Cc1ccccc1OC)C(=O)OCC | -5.08 (active) | 0.0073 | 1.43 | -2.52
O=C(c1cccs1)N1CCN(C(=O)N2CCOCC2)CC1 | -0.705 (inactive) | 0.766 | -0.299 | -0.226
CCCn1c(SCC(=O)Nc2ccc(C)c(S(=O)(=O)N3CCOCC3)c2)n[nH]c1=O | 1.09 (inactive) | 0.0169 | -0.261 | 0.257
O=C(Nc1ccccc1Cl)/C(Cl)=C(\Cl)S(=O)c1ccccc1 (stereo unspecified) | -7.75 (active) | 0.218 | 2.93 | -2.78
Cn1c(=O)c([N+](=O)[O-])c(Oc2ccccc2)c2ccccc21 | -6.51 (active) | 0.669 | 1.62 | -2.76

SMILES | z-score (stronger effect = lower value) | z-score [1] | z-score [2] | z-score [3]
O=C(COC(=O)c1ccccc1)Nc1cccc(S(=O)(=O)N2CCOCC2)c1 | 0.599 (inactive) | -0.0984 | -0.271 | 0.704
Cc1ccccc1C(=O)Nc1ccc(N2CCCCCC2)cc1 | -0.0609 (inactive) | -0.96 | 0.105 | 0.497
CCNC(=S)Nc1ccc(OC(F)(F)F)cc1 | -0.827 (inactive) | 0.129 | -0.313 | 0.232
COc1cccc(-c2ccc(SCC(=O)N3CCN(c4ccccc4)CC3)nn2)c1 | 1.32 (inactive) | -1.03 | -0.273 | 1.04
O=C(NCc1cccnc1)c1cccc(-c2cc3ccccc3oc2=O)c1 | -0.31 (inactive) | 0.631 | -0.22 | -0.235
COc1ccc(CCc2nnc(CCC(=O)NCc3cnn(-c4ccccc4C)c3)o2)cc1 | 1.76 (inactive) | -1.6 | -0.0906 | 1.43
Cn1cnnc1SCC(=O)NNC(=O)COc1ccc(Br)cc1 | 0.431 (inactive) | 0.453 | -0.218 | -0.126
COc1ccc(-n2cnc3cc(C(=O)NC4CCCC4)ccc32)cc1 | 0.728 (inactive) | -0.477 | -0.235 | 0.5
CCC1(CC)NC(=O)N(CC(=O)OCC(=O)NC(=O)c2ccccc2)C1=O | -0.1 (inactive) | 1.43 | -0.273 | 0.236
CCN(CC)c1ccc2c(Nc3ccccc3)c(C=O)c(=O)oc2c1 | 1.78 (inactive) | -1.59 | 1.04 | 1.54
Cc1cccc(NC(=S)N2CCC(c3nc4ccccc4s3)CC2)c1 | -0.203 (inactive) | 0.43 | -0.197 | -0.339
Cn1c2ccccc2c(=O)c2c(O)cccc21 | -0.39 (inactive) | 0.337 | -0.342 | -0.208
Cc1[nH]c(=O)c(C(=O)/C=C/c2ccccc2)c2c1CCCC2 | -3.92 (active) | 0.356 | 0.353 | -1.71
COC(=O)C(C(=O)Nc1cccc(Cl)c1C)C1CCCC1 (stereo unspecified) | 0.289 (inactive) | 0.616 | 0.0155 | -0.208
Cc1ccc2nc(-c3ccncc3)cc(C(=O)Nc3ccc(OC(F)F)cc3)c2c1 | -0.0501 (inactive) | 0.497 | -0.311 | -0.123
CC(NC(=S)Nc1ccccc1)C1COc2ccccc2O1 (stereo unspecified) | 0.289 (inactive) | 0.134 | -0.0607 | 0.355
O=[N+]([O-])c1cccc(-c2nnc3c4ccccc4c4ccccc4n23)c1 | -0.00649 (inactive) | 0.483 | 1.22 | 0.469
